Values after ≈ are worked out from the molar mass of the structure shown.
Experiments:
[1] = tested on: S. epidermidis 700296 (Se); experiment: MIC, broth microdilution with resazurin; type: cell-based; conditions: Staphylococcus epidermidis, read-out: MIC Values Se
[2] = tested on: S. aureus ATCC 33592 (Sa92); experiment: MIC, broth microdilution with resazurin; type: cell-based, Staphylococcus aureus; conditions: Staphylococcus aureus, ATCC33592, read-out: MIC Values Sa92
Summary of the method: (§1)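 CLSI broth microdilution. Strains were grown overnight at 35 °C on TSA or TSA with 5% sheep blood. Colonies were suspended in 0.9% saline to 0.5 McFarland, then diluted 1:100 in Mueller Hinton broth (about 1 × 10^6 CFU/mL). Test compound (2 mg/mL DMSO stock) was serially diluted 1:2 from 50 µg/mL final. Resazurin was added at 8 µg/mL final, and plates were incubated 35 °C for 20–24 h and read visually. MIC is the lowest concentration without the resazurin colour change. Each plate carried untreated, DMSO and antibiotic controls.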

[3] = tested on: S. aureus ATCC 25923 (Sa); experiment: MIC, broth microdilution with resazurin; type: cell-based, Staphylococcus aureus; conditions: Staphylococcus aureus, ATCC25923, read-out: MIC Values Sa
Summary of the method: as §1

[4] = tested on: tested Gram-positive strains (S. aureus incl. MRSA, S. epidermidis, B. subtilis); experiment: MIC summarised in the text over the tested Gram-positive strains; type: cell-based
[5] = tested on: S. aureus BAA-2312 (Sa12); experiment: MIC, broth microdilution with resazurin; type: cell-based, Staphylococcus aureus; conditions: Staphylococcus aureus, BAA2312, read-out: MIC Values Sa12
Summary of the method: as §1

[6] = tested on: S. aureus ATCC 33591 (Sa91); experiment: MIC, broth microdilution with resazurin; type: cell-based, Staphylococcus aureus; conditions: Staphylococcus aureus, ATCC33591, read-out: MIC Values Sa91
Summary of the method: as §1

[7] = tested on: S. aureus ATCC 700699 (Sa99); experiment: MIC, broth microdilution with resazurin; type: cell-based, Staphylococcus aureus; conditions: for MIC: Staphylococcus aureus, ATCC700699, read-out: MIC Values Sa99
Summary of the method: as §1

[8] = tested on: A. baumannii ATCC 747 (Ab47); experiment: MIC, broth microdilution with resazurin; type: cell-based, Acinetobacter baumannii; conditions: Acinetobacter baumannii, ATCC747, read-out: MIC Ab47
Summary of the method: as §1

[9] = tested on: A. baumannii ATCC 19606 (Type Strain, AB06); experiment: MIC, broth microdilution with resazurin; type: cell-based, Acinetobacter baumannii; conditions: Acinetobacter baumannii, ATCC19606, read-out: MIC Ab06
Summary of the method: as §1

[10] = tested on: three strains of A. baumannii; experiment: MIC summarised in the text over the three A. baumannii strains; type: cell-based, Acinetobacter baumannii
Summary of the method: as §1

Molecule	MIC [1] [µg/mL]	MIC [2] [µg/mL]	MIC [3] [µg/mL]	MIC value as low as ([4]; lowest MIC over the tested Gram-positive / MRSA strains) [µg/mL]	MIC [5] [µg/mL]	MIC [6] [µg/mL]	MIC [7] [µg/mL]	MIC [8] [µg/mL]	activity against the tested strains (in words) [4]	MIC [9] [µg/mL]	MIC Values Sa99 ([7]; antibiotic-resistant strain, NA = No Activity)	activity against A. baumannii strains (in words) [10]
O=C(O)c1ccc(-n2cc(/C=N/Nc3cccc(Cl)c3F)c(-c3cccc(F)c3)n2)cc1 [Compound 13, 4-[4-[(E)-[(3-Chloro-2-fluorophenyl)hydrazono]methyl]-3-(3-fluorophenyl)pyrazol-1-yl]benzoic Acid]	6.25 (≈ 13.8 µM)	0.78 (≈ 1.72 µM)	3.12 (≈ 6.9 µM)	0.78 (≈ 1.72 µM)	12.5 (≈ 27.6 µM)	6.25 (≈ 13.8 µM)	3.12 (≈ 6.9 µM)					
N#Cc1ccc(N/N=C/c2cn(-c3ccc(C(=O)O)cc3)nc2-c2ccc(F)cc2)cc1 [Compound 30, 4-[4-[(E)-[(4-Cyanophenyl)hydrazono]methyl]-3-(4-fluorophenyl)pyrazol-1-yl]benzoic Acid]		12.5 (≈ 29.4 µM)	12.5 (≈ 29.4 µM)				6.25 (≈ 14.7 µM)	12.5 (≈ 29.4 µM)	moderate activity	12.5 (≈ 29.4 µM)		
O=C(O)c1ccc(-n2cc(/C=N/Nc3cccc(Cl)c3F)c(-c3ccc(F)cc3)n2)cc1 [Compound 29, 4-[4-[(E)-[(3-Chloro-2-fluorophenyl)hydrazono]methyl]-3-(4-fluorophenyl)pyrazol-1-yl]benzoic Acid]	12.5 (≈ 27.6 µM)	1.56 (≈ 3.44 µM)	6.25 (≈ 13.8 µM)		3.12 (≈ 6.9 µM)	12.5 (≈ 27.6 µM)	1.56 (≈ 3.44 µM)					
O=C(O)c1ccc(-n2cc(/C=N/N(Cc3ccccc3)Cc3ccccc3)c(-c3ccc(F)cc3)n2)cc1 [Compound 25, 4-[4-[(E)-(Dibenzylhydrazono)methyl]-3-(4-fluorophenyl)pyrazol-1-yl]benzoic Acid]		3.12 (≈ 6.19 µM)					6.25 (≈ 12.4 µM)					
O=Cc1cn(-c2ccc(C(=O)O)cc2)nc1-c1cccc(F)c1 [3a, 4-[3-(3-Fluorophenyl)-4-formyl-pyrazol-1-yl]benzoic Acid]											did not show any activity	
O=C(O)c1ccc(-n2cc(/C=N/Nc3cccc(Br)c3)c(-c3cccc(F)c3)n2)cc1 [Compound 9, 4-[4-[(E)-[(3-Bromophenyl)hydrazono]methyl]-3-(3-fluorophenyl)pyrazol-1-yl]benzoic Acid]	12.5 (≈ 26.1 µM)	6.25 (≈ 13 µM)	12.5 (≈ 26.1 µM)		12.5 (≈ 26.1 µM)	12.5 (≈ 26.1 µM)	3.12 (≈ 6.52 µM)	12.5 (≈ 26.1 µM)		6.25 (≈ 13 µM)		moderate activity
O=C(O)c1ccc(-n2cc(/C=N/Nc3ccc(Br)cc3)c(-c3cccc(F)c3)n2)cc1 [Compound 10, 4-[4-[(E)-[(4-Bromophenyl)hydrazono]methyl]-3-(3-fluorophenyl)pyrazol-1-yl]benzoic Acid]	12.5 (≈ 26.1 µM)	6.25 (≈ 13 µM)	12.5 (≈ 26.1 µM)		12.5 (≈ 26.1 µM)	12.5 (≈ 26.1 µM)	6.25 (≈ 13 µM)	6.25 (≈ 13 µM)		3.12 (≈ 6.52 µM)		moderate activity
O=C(O)c1ccc(-n2cc(/C=N/Nc3ccc(F)cc3)c(-c3ccc(F)cc3)n2)cc1 [Compound 26, 4-[3-(4-Fluorophenyl)-4-[(E)-[(4-fluorophenyl)hydrazono]methyl]pyrazol-1-yl]benzoic Acid]	25 (≈ 59.8 µM)	12.5 (≈ 29.9 µM)	12.5 (≈ 29.9 µM)		25 (≈ 59.8 µM)	25 (≈ 59.8 µM)	12.5 (≈ 29.9 µM)	> 25	moderate activity	12.5 (≈ 29.9 µM)		
O=C(O)c1ccc(-n2cc(/C=N/Nc3c(F)c(F)c(F)c(F)c3F)c(-c3cccc(F)c3)n2)cc1 [Compound 15, 4-[3-(3-Fluorophenyl)-4-[(E)-[(2,3,4,5,6-pentafluorophenyl)hydrazono]methyl]pyrazol-1-yl]benzoic Acid]	25 (≈ 51 µM)	3.12 (≈ 6.37 µM)	12.5 (≈ 25.5 µM)		12.5 (≈ 25.5 µM)	12.5 (≈ 25.5 µM)	6.25 (≈ 12.7 µM)		moderate activity			
O=C(O)c1ccc(-n2cc(/C=N/Nc3ccccn3)c(-c3cccc(F)c3)n2)cc1 [Compound 20, 4-[3-(3-Fluorophenyl)-4-{(E)-[2-(pyridin-2-yl)hydrazinylidene]methyl}-1H-pyrazol-1-yl]benzoic Acid]									completely ceased the activity			
O=C(O)c1ccc(-n2cc(/C=N/Nc3ccc(C(F)(F)F)cc3)c(-c3cccc(F)c3)n2)cc1 [Compound 16, 4-[3-(3-Fluorophenyl)-4-[(E)-[[4-(trifluoromethyl)phenyl]hydrazono]methyl]pyrazol-1-yl]benzoic Acid]	12.5 (≈ 26.7 µM)	6.25 (≈ 13.3 µM)	12.5 (≈ 26.7 µM)		12.5 (≈ 26.7 µM)	6.25 (≈ 13.3 µM)	6.25 (≈ 13.3 µM)		moderate activity			
O=C(O)c1ccc(-n2cc(/C=N/Nc3cccc(Br)c3)c(-c3ccc(F)cc3)n2)cc1 [Compound 27, 4-[4-[(E)-[(3-Bromophenyl)hydrazono]methyl]-3-(4-fluorophenyl)pyrazol-1-yl]benzoic Acid]	25 (≈ 52.2 µM)	3.12 (≈ 6.52 µM)	12.5 (≈ 26.1 µM)		12.5 (≈ 26.1 µM)	12.5 (≈ 26.1 µM)	6.25 (≈ 13 µM)	25 (≈ 52.2 µM)	moderate activity	6.25 (≈ 13 µM)		
4-[4-[(2-Benzyl-2-phenyl-hydrazino)methyl]-3-(4-fluorophenyl)pyrazol-1-yl]benzoic Acid [Compound 24]									failed to show any significant activity			
O=C(O)c1ccc(N/N=C/c2cn(-c3ccc(C(=O)O)cc3)nc2-c2cccc(F)c2)cc1 [Compound 18, 4-[(2E)-2-[[1-(4-Carboxyphenyl)-3-(3-fluorophenyl)pyrazol-4-yl]methylene]hydrazino]benzoic Acid]									completely ceased the activity			
O=C(O)c1ccc(-n2cc(/C=N/N(Cc3ccccc3)c3ccccc3)c(-c3cccc(F)c3)n2)cc1 [Compound 6, 4-[4-[(E)-[Benzyl(phenyl)hydrazono]methyl]-3-(3-fluorophenyl)pyrazol-1-yl]benzoic Acid]	1.56 (≈ 3.18 µM)	1.56 (≈ 3.18 µM)	1.56 (≈ 3.18 µM)		1.56 (≈ 3.18 µM)	1.56 (≈ 3.18 µM)	1.56 (≈ 3.18 µM)					
O=C(O)c1ccc(-n2cc(/C=N/n3cnnc3)c(-c3cccc(F)c3)n2)cc1 [Compound 19, 4-[3-(3-Fluorophenyl)-4-[(E)-1,2,4-triazol-4-yliminomethyl]pyrazol-1-yl]benzoic Acid]									completely ceased the activity			
O=C(O)c1ccc(-n2cc(/C=N/Nc3cc(F)ccc3F)c(-c3cccc(F)c3)n2)cc1 [Compound 11, 4-[4-[(E)-[(2,5-Difluorophenyl)hydrazono]methyl]-3-(3-fluorophenyl)pyrazol-1-yl]benzoic Acid]	12.5 (≈ 28.6 µM)	3.12 (≈ 7.16 µM)	12.5 (≈ 28.6 µM)		12.5 (≈ 28.6 µM)	12.5 (≈ 28.6 µM)	6.25 (≈ 14.3 µM)					
O=C(O)c1ccc(-n2cc(/C=N/Nc3c(F)c(F)cc(F)c3F)c(-c3cccc(F)c3)n2)cc1 [Compound 14, 4-[3-(3-Fluorophenyl)-4-[(E)-[(2,3,5,6-tetrafluorophenyl)hydrazono]methyl]pyrazol-1-yl]benzoic Acid]	25 (≈ 52.9 µM)	6.25 (≈ 13.2 µM)	12.5 (≈ 26.5 µM)		12.5 (≈ 26.5 µM)	12.5 (≈ 26.5 µM)	6.25 (≈ 13.2 µM)		moderate activity			
O=C(O)c1ccc(-n2cc(/C=N/Nc3ccc([N+](=O)[O-])cc3)c(-c3ccc(F)cc3)n2)cc1 [Compound 31, 4-[3-(4-Fluorophenyl)-4-{(E)-[2-(4-nitrophenyl)hydrazinylidene]methyl}-1H-pyrazol-1-yl]benzoic Acid]									no activity			
CN(/N=C/c1cn(-c2ccc(C(=O)O)cc2)nc1-c1cccc(F)c1)c1ccccc1 [Compound 4, 4-{3-(3-Fluorophenyl)-4-[(E)-(2-methyl-2-phenylhydrazinylidene)methyl]-1H-pyrazol-1-yl}benzoic Acid]	12.5 (≈ 30.2 µM)	12.5 (≈ 30.2 µM)	12.5 (≈ 30.2 µM)		25 (≈ 60.3 µM)	25 (≈ 60.3 µM)	25 (≈ 60.3 µM)		moderate growth inhibition			
O=C(O)c1ccc(-n2cc(/C=N/Nc3cc(F)ccc3F)c(-c3ccc(F)cc3)n2)cc1 [Compound 28, 4-[4-[(E)-[(2,5-Difluorophenyl)hydrazono]methyl]-3-(4-fluorophenyl)pyrazol-1-yl]benzoic Acid]	12.5 (≈ 28.6 µM)	6.25 (≈ 14.3 µM)	12.5 (≈ 28.6 µM)		12.5 (≈ 28.6 µM)	25 (≈ 57.3 µM)	6.25 (≈ 14.3 µM)		moderate activity			

From article PMC6733178 (ACS Omega, 2019)
